KCNK3 inh = human KCNK3 channel inhibition, primary screen; B-score at 10 µM; O14649; CHO-KCNK3 thallium flux, FluxOR fluorescence; stronger effect = lower value; hit rate 0.84% among 340,000;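 active = B-score under library mean minus 4 SD, starting fluorescence ratio at most library mean plus 5 SD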;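 also: more negative B-score means stronger inhibition of thallium flux through KCNK3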
Kir21 inh = Kir2.1 (mouse) channel inhibition. P35561. HEK293-Kir2.1, FluxOR thallium flux fluorescence; stronger effect = lower value. B-score at 10 µM. hit rate 0.85% among 310,000. AID 1672;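 active = fluorescence ratio B-score at or below minus 3 SD of library scores, with starting-brightness B-score within 2 SD, cut at about -4.2 in these data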;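 also: channel flux triggered by added potassium and thallium sulfate stimulus; B-score of peak minus minimum fluorescence over baseline after thallium stimulus; more negative B-score means stronger Kir2.1 block with less thallium influx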
KCNK9 inh = inhibitors of human KCNK9 two-pore domain potassium channel | Q9NPC2 | HEK293 KCNK9, FluxOR thallium flux fluorescence; stronger effect = lower value | B-score at 10 µM | hit rate 1.2% among 310,000 | AID 488922;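 active = ratio B-score over 3 SD below the library mean, with starting fluorescence within 5 SD of its mean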;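 also: negative B-score means less thallium flux so channel inhibition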
KCNQ1 inh = human KCNQ1 channel inhibition; AID 2642; CHO-K1 KCNQ1, FluxOR thallium flux fluorescence; stronger effect = higher value; hit rate 1.3% among 310,000; P51787; B-score at 10 µM;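 active = compounds whose thallium flux B-score, printed positive for inhibition, exceeds three library SD while starting fluorescence stays within three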;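 also: channel opened by potassium depolarization with thallium stimulus after 20 min compound exposure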
Target sequence (P51787 whole entry, looked up): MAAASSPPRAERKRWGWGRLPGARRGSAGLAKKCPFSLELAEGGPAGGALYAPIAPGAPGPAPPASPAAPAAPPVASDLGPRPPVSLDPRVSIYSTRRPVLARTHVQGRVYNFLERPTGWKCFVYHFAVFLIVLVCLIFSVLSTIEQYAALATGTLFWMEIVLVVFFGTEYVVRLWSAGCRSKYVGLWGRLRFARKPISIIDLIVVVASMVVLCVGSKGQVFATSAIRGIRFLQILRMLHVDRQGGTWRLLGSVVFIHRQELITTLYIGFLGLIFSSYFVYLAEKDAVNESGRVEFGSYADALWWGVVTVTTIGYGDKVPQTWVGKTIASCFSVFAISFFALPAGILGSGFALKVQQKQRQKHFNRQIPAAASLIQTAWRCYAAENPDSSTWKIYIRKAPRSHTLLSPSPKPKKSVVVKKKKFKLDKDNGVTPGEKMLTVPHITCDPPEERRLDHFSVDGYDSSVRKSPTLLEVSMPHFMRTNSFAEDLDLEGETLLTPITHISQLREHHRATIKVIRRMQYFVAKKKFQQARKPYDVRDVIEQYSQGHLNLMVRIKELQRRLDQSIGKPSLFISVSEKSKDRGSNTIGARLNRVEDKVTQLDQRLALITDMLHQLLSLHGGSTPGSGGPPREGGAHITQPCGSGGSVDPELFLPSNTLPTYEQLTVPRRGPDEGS
KCNQ1 pot = potentiators or activators of human KCNQ1 potassium channel; P51787; CHO-K1 KCNQ1, thallium flux FluxOR fluorescence; stronger effect = higher value; B-score at 10 µM; hit rate 0.35% among 310,000;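 active = fluorescence ratio B-score, a plate-corrected score, at least three library SD, with initial intensity B-score within 5 SD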
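Assay system: CHO-K1 cells stably expressing KCNQ1; Medium: assay buffer with matched DMSO; Also added: K+/Tl+ depolarizing stimulus; Dosing: single dose; Timing: dye 90 min, compound 20 min, room temperature; Measured by: kinetic FluxOR thallium fluorescence, 10-s 1-Hz baseline, 110-s post-stimulus read; Read-out: peak-minus-minimum fluorescence over initial fluorescence, negative-control normalized, B-scored.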
hERG rescue = shields human hERG channel from block by proarrhythmic agents | CHO-hERG, FluxOR thallium flux, dofetilide IC70 present | activation (rescue from dofetilide block), less the hit threshold, % at 10 µM | hit rate 0.51% among 310,000 | AID 1511;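 active = activation above the mean of controls blocked by dofetilide plus 5 SD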;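 also: thallium influx through hERG after potassium depolarization seen as dye fluorescence rise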
The depositor's hits bear a star; i = inactive; . = no result given. Shown are actives, neighbours in structure and some others; about 3.7% of the full set was active somewhere.

SMILES | KCNK3 inh | Kir21 inh | KCNK9 inh | KCNQ1 inh | KCNQ1 pot | hERG rescue
COCCCNCCCCOc1ccc(Br)cc1Cl | i | -6.8* | i | i | i | -12.9
CC1CCc2c(sc3[nH]c(=S)n(C)c(=O)c23)C1 (stereo unspecified) | i | 0.02 | i | i | 74* | 52.4*
CCC1COCCS(=O)(=O)N1Cc1ccc(C)cc1 (stereo unspecified) | i | 1.54 | i | i | i | -3.9
COC(=O)c1c(C)[nH]c(C(=O)C(C)OC(=O)c2cnc(C)cn2)c1C (stereo unspecified) | i | . | . | . | . | .
Cc1cc(C)c(OCCCCN2CCC(C)CC2)c(Br)c1 | i | -5.51* | i | i | i | -10.2
COc1cc(-c2n[nH]c(=S)n2C(C)c2ccccc2)cc(OC)c1OC (stereo unspecified) | i | -4.33* | i | i | i | -6.2
O=C(CSc1nnc(NC(=O)c2ccccc2)s1)NC1CCCC1 | i | -0.24 | i | i | i | -7.7
Cc1ccc(CN2CCSc3ccc(C(=O)NCc4ccco4)cc32)cc1 | i | -1.56 | -7.1* | i | i | -9.9
O=C(NC1CCN(Cc2ccc3ccccc3c2)CC1)c1ccccc1 | i | -1.06 | i | i | i | -10.2
Cc1c(C(=O)NC2CCN(Cc3ccccc3)C2)oc2ccc(Br)cc12 (stereo unspecified) | i | -10.2* | i | i | i | -17.9
Cc1csc(NC(=O)CSc2nc(=O)n(CCN(C)C)c3c2CCCC3)n1 | i | -0.9 | i | i | i | -11.8
CCOc1ccccc1CN1CCNC(=O)C1CC(=O)NCc1cc(C)n(C)n1 (stereo unspecified) | i | -1.44 | i | i | i | -3.0
O=C(/C=C/c1ccc(Br)o1)NCc1ccccc1 | i | -0.18 | -6.78* | i | i | -5.8
O=C(c1cc(-c2ccccc2)on1)N1CCCC1 | i | 1.53 | i | i | i | 5.0*
O=[N+]([O-])c1ccc(N=Nc2c(Cl)cc(O)cc2Cl)cc1 | i | -6.9* | i | 8* | i | -23.3
CCc1cc2c(=O)n(CCC(C)C)c(=S)[nH]c2s1 | i | 1.28 | i | i | 35* | 25.8*
CNC(=S)N/N=C/C1=CCC2CC1C2(C)C (stereo unspecified) | i | -0.52 | i | i | i | 0.6
O=C(Nc1cc([N+](=O)[O-])ccc1Cl)C(Sc1ccccc1)c1ccccc1 (stereo unspecified) | i | -2.71 | -7.08* | i | i | -7.8
Cc1cc(Nc2ccccc2)nc(NCc2ccccc2)n1 | i | -10.7* | i | i | i | -22.1
CN(CC(=O)Nc1cccc(F)c1)C(=O)c1cc([N+](=O)[O-])ccc1N1CCCCC1 | i | 0.63 | i | i | i | -15.2
CC1(C)CC(n2c(NCCO)nc3c(c2=O)C2(CCCC2)Cc2ccccc2-3)CCO1 (stereo unspecified) | i | 2.13 | i | i | i | -10.7
COCCNC(=O)Cn1nc(C)c([N+](=O)[O-])c1C | i | -0.61 | i | i | i | -17.4
c1ccc(-c2ccccc2OCCCN2CCCCCC2)cc1 | i | -2.01 | i | i | i | -9.2
CC(=O)c1ccc(N2CCN(CC(=O)Nc3ccccc3C(=O)NC3CC3)CC2)c(F)c1 | i | . | . | . | . | .
O=C(/C=C/c1cccc([N+](=O)[O-])c1)NCCSCc1cccc(Cl)c1 | i | 2.17 | -7.7* | i | i | -11.2
SMILES | KCNK3 inh | Kir21 inh | KCNK9 inh | KCNQ1 inh | KCNQ1 pot | hERG rescue
COc1cccc(/C=N/NC(=O)c2ccc(-n3cnnn3)cc2)c1 | i | . | . | . | . | .
COC(=O)c1cn(C(=O)c2ccc(F)cc2)c2ccccc12 | i | -2.86 | i | i | i | 0.3
COc1cc(/C=C2/C(=O)N(c3cccc(Br)c3)N=C2C)cc(OC)c1O | i | 1.34 | i | 8* | i | -7.8
Cc1cc(-c2nnc(CCC(=O)NCc3cc(F)cc(C(F)(F)F)c3)o2)no1 | i | 1.19 | i | i | i | -11.5
O=C(O)/C(=C\c1cccc(OCc2ccccc2)c1)c1ccc(F)cc1 | i | -1.47 | i | i | i | -13.2
O=C(CSC(=S)N1CCOCC1)c1cc2ccccc2oc1=O | i | 0.23 | i | i | i | -4.4
CN1CCN(C(=O)c2cc3nc(-c4ccc(Cl)cc4)cc(C(F)(F)F)n3n2)CC1 | i | 2.98 | i | i | i | -6.3

Compound activity (PubChem BioAssay)
